According to ChEMBL document CHEMBL3792306, “Antichagasic and trichomonacidal activity of 1-substituted 2-benzyl-5-nitroindazolin-3-ones and 3-alkoxy-2-benzyl-5-nitro-2H-indazoles” (Eur J Med Chem, 2016):
pIC50: −log10 of the molar value.

Tests used:
[1] = system: Trichomonas vaginalis; experiment: Trichomonacidal activity against metronidazole-sensitive Trichomonas vaginalis JH31A#4 trophozoites after 24 hrs by resazurin dye based fluorescence assay; assay type: functional, organism-based; settings: JH31A#4, 24 h
In short: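 Trophozoites in TYM with 10% FBS, 37 °C, 5% CO₂, seeded at 10⁵/mL in glass tubes. After 5 h, compounds added at 9.37–300 µM final (DMSO <0.2%). Viability read by resazurin fluorimetry after 24 h at 37 °C. Metronidazole 25 µM as reference. At least two runs in triplicate; IC50 with 95% limits by probit.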

[2] = system: Trypanosoma cruzi; experiment: Antichagasic activity against Trypanosoma cruzi CL-B5 epimastigotes […] assessed as growth inhibition after 72 hrs by beta galactosidase reporter gene assay; assay type: functional, organism-based
In short: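 Then CPRG (200 µM final, pH 7.4) in Triton X-100 added for 3 h at 37 °C, A595 read. Triplicates, three independent runs; IC50 from dose–response of %growth inhibition, mean ± SD.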

[3] = Cytotoxicity against mouse L929 cells after 48 hrs by resazurin assay; assay type: cell-based; settings: read-out: LC50
In short: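 L929 fibroblasts, 15×10^3 cells/well in MEM, attached 3 h. Exposed to compounds for 48 h at 37 °C, 5% CO2. Resazurin (2 mM solution in PBS) added for 3 h; fluorescence read at 535/590 nm to give % cytotoxicity. Triplicate wells, three independent runs. LC50 taken from concentration vs %C curves, mean ± SD.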

[4] = Selectivity index, ratio of LC50 for mouse L929 cells to IC50 for Trypanosoma cruzi CL-B5 lacZ epimastigotes […]; assay type: toxicity, cell-based; settings: read-out: Ratio LC50/IC50
In short: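 SI = LC50 (L929, 48 h resazurin) / epimastigote IC50. […] CPRG (200 µM final, 0.9% Triton X-100, pH 7.4) added for 3 h at 37 °C, A595 read. Triplicates, n = 3; IC50 from %EGI curves.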

[5] = Selectivity index, ratio of LC50 for mouse L929 cells to IC50 for Trypanosoma cruzi CL-B5 lacZ amastigotes in mouse L929 cells; assay type: toxicity, cell-based; settings: read-out: Ratio LC50/IC50
In short: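 SI = LC50 (L929, 48 h resazurin) / amastigote IC50. Amastigotes: L929 cells (10,000/well, MEM) infected overnight at 33 °C with CL-B5 lacZ tissue-culture trypomastigotes (1:6 cell:parasite), washed, then exposed to compounds for 7 days. CPRG (400 µM final, 3% Triton X-100, pH 7.4) added for 3 h at 37 °C, A595 read. Triplicates; IC50 from %AGI curves. Assayed only when epimastigote SI warranted.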

[6] = system: Trypanosoma cruzi; experiment: Antichagasic activity against Trypanosoma cruzi CL-B5 intracellular amastigotes in mouse L929 cells assessed as growth inhibition after 7 days by beta galactosidase reporter gene assay; assay type: functional, organism-based; settings: CL-B5, L929, 168 h
In short: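 L929 fibroblasts (10,000/well, MEM) infected overnight at 33 °C, 5% CO₂ with CL-B5 lacZ tissue-culture trypomastigotes (1:6 cell:parasite). Washed, then 7 days with compound in fresh MEM. CPRG (400 µM final, pH 7.4) in 3% Triton X-100 for 3 h at 37 °C, A595. Triplicates; IC50 from %amastigote growth inhibition curves, mean ± SD.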

COc1c2cc([N+](=O)[O-])ccc2nn1C
pIC50 [1]: 4.73

CC(=O)n1c2ccc([N+](=O)[O-])cc2c(=O)n1Cc1ccccc1
pIC50 [1]: 3.67 | pIC50 [2]: < 3.59 | CC50 at 48 h [3]: > 256 µM

O=C(O)CCn1c2ccc([N+](=O)[O-])cc2c(=O)n1Cc1ccccc1
pIC50 [2]: < 3.59 | CC50 at 48 h [3]: > 256 µM

Cc1ccc(S(=O)(=O)n2c3ccc([N+](=O)[O-])cc3c(=O)n2Cc2ccccc2)cc1
pIC50 [1]: 3.82 | pIC50 [2]: 4.54 | selectivity ratio [4]: > 8.9 | CC50 at 48 h [3]: > 256 µM

C#CCn1c2ccc([N+](=O)[O-])cc2c(=O)n1Cc1ccccc1
selectivity ratio [5]: 64.7 | pIC50 [1]: 3.58 | pIC50 [2]: 4.97 | pIC50 [6]: 5.52 | selectivity ratio [4]: 18.1 | CC50 at 48 h [3]: 195 µM

CCOC(=O)n1c2ccc([N+](=O)[O-])cc2c(=O)n1Cc1ccccc1
pIC50 [1]: 3.38 | pIC50 [2]: 4.31 | selectivity ratio [4]: 2.49 | CC50 at 48 h [3]: 122 µM

O=[N+]([O-])c1ccc2nn(Cc3ccccc3)c(OCCOc3c4cc([N+](=O)[O-])ccc4nn3Cc3ccccc3)c2c1
pIC50 [2]: < 3.59 | CC50 at 48 h [3]: > 256 µM

O=c1c2cc([N+](=O)[O-])ccc2n(CCCBr)n1Cc1ccccc1
pIC50 [1]: 4.10 | pIC50 [2]: 5.54 | selectivity ratio [4]: 8.69 | CC50 at 48 h [3]: 25.2 µM

O=C(OCc1ccccc1)n1c2ccc([N+](=O)[O-])cc2c(=O)n1Cc1ccccc1
pIC50 [1]: 3.23 | pIC50 [2]: 4.36 | selectivity ratio [4]: 1.97 | CC50 at 48 h [3]: 86.1 µM

CNC(=O)CCCn1c2ccc([N+](=O)[O-])cc2c(=O)n1Cc1ccccc1
selectivity ratio [5]: > 171 | pIC50 [1]: 3.74 | pIC50 [2]: 4.88 | pIC50 [6]: 5.82 | selectivity ratio [4]: > 19.3 | CC50 at 48 h [3]: > 256 µM

CCOCCCn1c2ccc([N+](=O)[O-])cc2c(=O)n1Cc1ccccc1
selectivity ratio [5]: 51.5 | pIC50 [1]: 3.44 | pIC50 [2]: 5.18 | pIC50 [6]: 5.48 | selectivity ratio [4]: 25.9 | CC50 at 48 h [3]: 170 µM

NC(=O)CN1c2ccc([N+](=O)[O-])cc2C(=O)N(Cc2ccccc2)C1C(N)=O (stereo not given)
pIC50 [2]: < 3.59 | CC50 at 48 h [3]: > 256 µM

COC(=O)CCn1c2ccc([N+](=O)[O-])cc2c(=O)n1Cc1ccccc1
selectivity ratio [5]: > 87.4 | pIC50 [1]: 3.43 | pIC50 [2]: 5.04 | pIC50 [6]: 5.53 | selectivity ratio [4]: > 27.9 | CC50 at 48 h [3]: > 256 µM

COCCOc1c2cc([N+](=O)[O-])ccc2nn1Cc1ccccc1
pIC50 [1]: 3.97 | pIC50 [2]: < 3.59 | CC50 at 48 h [3]: > 256 µM

COC(=O)C1Nc2ccc([N+](=O)[O-])cc2C(=O)N1Cc1ccccc1 (stereo not given)
pIC50 [2]: 3.66 | selectivity ratio [4]: > 1.18 | CC50 at 48 h [3]: > 256 µM

COC(=O)CN1c2ccc([N+](=O)[O-])cc2C(=O)N(Cc2ccccc2)C1C(=O)OC (stereo not given)
pIC50 [1]: 4.24 | pIC50 [2]: < 3.59 | selectivity ratio [4]: < 0.8 | CC50 at 48 h [3]: 205 µM

C=Cn1c2ccc([N+](=O)[O-])cc2c(=O)n1Cc1ccccc1
selectivity ratio [5]: 341 | pIC50 [1]: 3.59 | pIC50 [2]: 5.56 | pIC50 [6]: 6.33 | selectivity ratio [4]: 58.4 | CC50 at 48 h [3]: 160 µM

NC(=O)C1Nc2ccc([N+](=O)[O-])cc2C(=O)N1Cc1ccccc1 (stereo not given)
pIC50 [2]: < 3.59 | CC50 at 48 h [3]: > 256 µM

N#CCn1c2ccc([N+](=O)[O-])cc2c(=O)n1Cc1ccccc1
selectivity ratio [5]: > 73.1 | pIC50 [2]: 4.93 | pIC50 [6]: 5.46 | selectivity ratio [4]: > 21.9 | CC50 at 48 h [3]: > 256 µM

C=CCn1c2ccc([N+](=O)[O-])cc2c(=O)n1Cc1ccccc1
selectivity ratio [5]: 122 | pIC50 [1]: 3.45 | pIC50 [2]: 5.38 | pIC50 [6]: 5.80 | selectivity ratio [4]: 45.9 | CC50 at 48 h [3]: 192 µM

COCCn1c2ccc([N+](=O)[O-])cc2c(=O)n1Cc1ccccc1
selectivity ratio [5]: > 112 | pIC50 [1]: 3.55 | pIC50 [2]: 5.18 | pIC50 [6]: 5.64 | selectivity ratio [4]: > 39 | CC50 at 48 h [3]: > 256 µM

O=C(c1ccccc1)n1c2ccc([N+](=O)[O-])cc2c(=O)n1Cc1ccccc1
pIC50 [1]: 3.70 | pIC50 [2]: < 3.59 | selectivity ratio [4]: < 0.57 | CC50 at 48 h [3]: 146 µM

O=c1c2cc([N+](=O)[O-])ccc2n(CCOc2c3cc([N+](=O)[O-])ccc3nn2Cc2ccccc2)n1Cc1ccccc1
pIC50 [2]: < 3.59 | CC50 at 48 h [3]: > 256 µM

CCOC(=O)CCCn1c2ccc([N+](=O)[O-])cc2c(=O)n1Cc1ccccc1
pIC50 [1]: 3.72 | pIC50 [2]: 4.95 | selectivity ratio [4]: 7.01 | CC50 at 48 h [3]: 78.1 µM

CCOC(=O)CCCOc1c2cc([N+](=O)[O-])ccc2nn1Cc1ccccc1
selectivity ratio [5]: > 10.1 | pIC50 [1]: 4.69 | pIC50 [2]: 4.60 | pIC50 [6]: 4.60 | selectivity ratio [4]: > 10.2 | CC50 at 48 h [3]: > 256 µM

COC(=O)COc1c2cc([N+](=O)[O-])ccc2nn1Cc1ccccc1
pIC50 [2]: 3.84 | selectivity ratio [4]: > 1.77 | CC50 at 48 h [3]: > 256 µM

O=C(O)CCCn1c2ccc([N+](=O)[O-])cc2c(=O)n1Cc1ccccc1
pIC50 [2]: < 3.59 | CC50 at 48 h [3]: > 256 µM

O=c1c2cc([N+](=O)[O-])ccc2n(CCCO)n1Cc1ccccc1
selectivity ratio [5]: > 1024 | pIC50 [1]: 3.89 | pIC50 [2]: 5.77 | pIC50 [6]: 6.60 | selectivity ratio [4]: > 152 | CC50 at 48 h [3]: > 256 µM

COC(=O)Cn1c2ccc([N+](=O)[O-])cc2c(=O)n1Cc1ccccc1
pIC50 [1]: 3.27 | pIC50 [2]: 4.58 | selectivity ratio [4]: 4.92 | CC50 at 48 h [3]: 129 µM

NC(=O)CCCn1c2ccc([N+](=O)[O-])cc2c(=O)n1Cc1ccccc1
pIC50 [1]: 3.98 | pIC50 [2]: 4.51 | selectivity ratio [4]: > 8.26 | CC50 at 48 h [3]: > 256 µM

O=c1c2cc([N+](=O)[O-])ccc2n(CCBr)n1Cc1ccccc1
selectivity ratio [5]: > 225 | pIC50 [1]: 3.46 | pIC50 [2]: 5.67 | pIC50 [6]: 5.94 | selectivity ratio [4]: > 120 | CC50 at 48 h [3]: > 256 µM

CC(=O)OCCn1c2ccc([N+](=O)[O-])cc2c(=O)n1Cc1ccccc1
selectivity ratio [5]: > 1024 | pIC50 [1]: 3.58 | pIC50 [2]: 5.27 | pIC50 [6]: 6.60 | selectivity ratio [4]: > 47.1 | CC50 at 48 h [3]: > 256 µM

O=[N+]([O-])c1ccc2nn(Cc3ccccc3)c(OCCBr)c2c1
pIC50 [1]: 4.19 | pIC50 [2]: < 3.59 | CC50 at 48 h [3]: > 256 µM
